Data: paper PMC4610013 (Science Advances, 2015)

What was measured:
blood-brain barrier = experiment: Contrast-enhanced MRI of BBB integrity; type: in vivo, mouse; conditions: wild-type mice, tail-vein injection, 7-T T1-weighted MRI over 20 min, n = 4
How it was run: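 Mice received targeting or nontargeting siRNA (20 μg complexed with in vivo-jetPEI in 10% glucose, 15 min at room temperature). On a 7-T small-animal MRI, scans ran before and after tail-vein 100 μl of 1:3-diluted Gd-DTPA (0.5 M stock), monitored 20 min. Settings: TR/TE 500/2.7 ms, 30° flip angle, 8 repetitions. Hippocampal bolus-chase clearance was analysed blind to treatment.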

[1] = cited from earlier work
claudin-5 and occludin = experiment: Tight junction protein levels after Aβ treatment; type: cell-based, mouse; conditions: brain endothelial cells, increasing doses, 12 hours after treatment, Western blot
How it was run: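 Bend.3 mouse brain endothelial cells were grown in DMEM with 20% FCS and 2 mM sodium pyruvate at 37°C, 5% CO2. They were exposed 12 h to increasing concentrations of Aβ(1–40) peptide forms, with unmodified monomer at 0.1 to 1 μM. Cells were lysed in tris/2% SDS/10 mM DTT buffer and spun 12,000 rpm for 20 min at 4°C. Tight junction proteins were measured by Western blot densitometry, n = 3 […] per concentration.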

Molecule	extravasation of MRI contrast agent after claudin-5 and occludin cosuppression (blood-brain barrier)	propensity for aggregation [1]	levels of claudin-5 and occludin protein (claudin-5 and occludin)
O=C([O-])CN(CCN(CC(=O)[O-])CC(=O)O)CCN(CC(=O)[O-])CC(=O)O.[Gd+3] [Gd-DTPA, gadolinium–diethylenetriamine pentaacetic acid]	increased extravasation	–	–
Aβ(1–40)F19P	–	little or no propensity for aggregation	down-regulated
Aβ(1–40)DiY: dityrosine cross-linked dimer prepared by oxidative cross-linking of Aβ(1–40)	–	–	down-regulated
Aβ(1–40): unmodified Aβ(1–40) monomer isolated by size exclusion chromatography	–	–	dose-dependent decrease
